Experimental data from ChEMBL document CHEMBL1157618, “Noncovalent tripeptidyl benzyl- and cyclohexyl-amine inhibitors of the cysteine protease caspase-1” (J Med Chem, 2010).

target: T1, Caspase-1 (Homo sapiens, UniProt P29466); assay: Inhibition of human recombinant caspase 1
T1 sequence (P29466 whole entry): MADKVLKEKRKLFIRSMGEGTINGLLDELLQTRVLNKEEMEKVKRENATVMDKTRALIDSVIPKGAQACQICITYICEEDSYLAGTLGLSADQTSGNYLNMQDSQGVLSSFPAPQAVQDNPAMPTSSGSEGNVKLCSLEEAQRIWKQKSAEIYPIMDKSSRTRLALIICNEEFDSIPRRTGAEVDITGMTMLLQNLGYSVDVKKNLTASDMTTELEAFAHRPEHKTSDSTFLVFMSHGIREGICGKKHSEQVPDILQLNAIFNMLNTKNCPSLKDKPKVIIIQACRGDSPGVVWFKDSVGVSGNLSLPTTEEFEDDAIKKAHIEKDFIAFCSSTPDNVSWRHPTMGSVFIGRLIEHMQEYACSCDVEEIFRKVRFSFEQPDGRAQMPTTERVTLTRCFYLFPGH
Outline: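 Recombinant human caspase-1 stored at -80 °C as aliquots and used at 1:20 dilution; enzyme preincubated with inhibitor (Ki determinations). Substrate Ac-Trp-Glu-His-Asp-AMC, 5 μM final. AMC release followed kinetically, excitation 380 nm, emission 460 nm.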

Compared with `CC(C)[C@H](NC(=O)c1ccc2ccccc2c1)C(=O)N[C@@H](C)C(=O)N[C@H](CCCc1ccccc1)CC(=O)O`, `CC(C)[C@H](NC(=O)c1ccc2ccccc2c1)C(=O)N[C@@H](C)C(=O)N[C@H](CNCc1ccccc1)CC(=O)O` is lower in Ki: > 50000 nM for the first, 600 nM for the second. The second binds more tightly here.

First: CC(C)[C@H](NC(=O)c1ccc2ccccc2c1)C(=O)N[C@@H](C)C(=O)N[C@H](CNC1CCCCC1)CC(=O)O
Second: CC(C)[C@H](NC(=O)c1ccc2ccccc2c1)C(=O)N[C@@H](C)C(=O)N[C@@H](CC(=O)O)CN(C)C1CCCCC1
The Ki of the first is 7.4-fold higher: 945 nM for the first, 128 nM for the second. The second binds more tightly here.

`CC(C)[C@H](NC(=O)c1ccc2ccccc2c1)C(=O)N[C@@H](C)C(=O)N[C@H](CNCc1ccc(O)cc1)CC(=O)O` and `CC(C)[C@H](NC(=O)c1ccc2ccccc2c1)C(=O)N[C@@H](C)C(=O)N[C@H](CNCc1ccc(C(N)=O)cc1)CC(=O)O` are within 1.5-fold of each other in Ki: 1370 nM for the first, 1820 nM for the second.

First: CC(C)[C@H](NC(=O)c1ccc2ccccc2c1)C(=O)N[C@@H](C)C(=O)N[C@H](CNCc1ccc2c(c1)OCO2)CC(=O)O
Second: CC(C)[C@H](NC(=O)c1ccc2ccccc2c1)C(=O)N[C@@H](C)C(=O)N[C@H](CNCc1ccccc1O)CC(=O)O
The Ki of the first is 4.4-fold higher: 209 nM for the first, 47 nM for the second.

`CC(C)[C@H](NC(=O)c1ccc2ccccc2c1)C(=O)N[C@@H](C)C(=O)N[C@H](CNCc1ccccc1F)CC(=O)O` and `COc1ccccc1CNC[C@H](CC(=O)O)NC(=O)[C@H](C)NC(=O)[C@@H](NC(=O)c1ccc2ccccc2c1)C(C)C` are within 1.5-fold of each other in Ki: 1200 nM for the first, 965 nM for the second.

Molecule `CC(C)[C@H](NC(=O)c1ccc2ccccc2c1)C(=O)N[C@@H](C)C(=O)N[C@@H](CC(=O)O)CN(C)Cc1ccccc1` has a Ki of 1890 nM.

`CC(C)[C@H](NC(=O)c1ccc2ccccc2c1)C(=O)N[C@@H](C)C(=O)N[C@H](C=O)CC(=O)O` showed an IC50 of 0.2 nM.

target: Caspase-8 (Homo sapiens, UniProt Q14790); assay: Inhibition of caspase 8
Sequence (Q14790 217-374 limits assumed): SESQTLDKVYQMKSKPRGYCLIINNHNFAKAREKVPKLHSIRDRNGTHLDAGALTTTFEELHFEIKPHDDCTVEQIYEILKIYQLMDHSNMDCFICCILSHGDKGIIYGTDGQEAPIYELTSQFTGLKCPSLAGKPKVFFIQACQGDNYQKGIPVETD
Sequence (Q14790 385-479 limits assumed): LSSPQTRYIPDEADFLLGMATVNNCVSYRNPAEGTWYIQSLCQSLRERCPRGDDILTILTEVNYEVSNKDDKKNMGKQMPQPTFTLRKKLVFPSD

For `CC(C)[C@H](NC(=O)c1ccc2ccccc2c1)C(=O)N[C@@H](C)C(=O)N[C@H](CNCc1ccccc1O)CC(=O)O`, the IC50 was 100000 nM.
